Source: PubChem BioAssay
Hits are enriched below; roughly 2% of the tested compounds scored in any of these assays.
LEDGF integ inh – blockers of LEDGF/p75-dependent integrase strand transfer – biochemical, TR-FRET, high throughput, primary screen | TR-FRET IN-LEDGF/p75 DNA integration, Eu/Cy5 | inhibition, % at 3.7 µM | HIV-1 integrase (with human LEDGF/p75) | 370,000 compounds, 0.64% hits;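 active = inhibition above the screen-wide mean plus 3 SD, cut at about 13% in these data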;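 also: signal is the Cy5 over europium emission ratio at 671 and 618 nm; 0% = plate median of compound wells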
UHRF1 binding – UHRF1 methylated DNA binding inhibitors, primary screen, counter-screen for MBD2 inhibitor project, biochemical, TR-FRET, human UHRF1, single concentration; E3 ubiquitin-protein ligase UHRF1 (Homo sapiens), Q96T88; UHRF1 binding to methylated oligo; inhibition, % at 4.4 µM; 370,000 compounds, 0.75% hits; AID 687016, 2013; in the data active = inhibition above about 21%;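 also: UHRF1 SRA domain binding a hemimethylated CpG hairpin DNA probe; 0% = median of test compound wells and 100% = reference inhibitor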
ASAP1 inh – inhibitors of human ASAP1 ArfGAP activity, primary screen, biochemical, fluorescence polarization | Arf-GAP with SH3 domain, ANK repeat and PH domain-containing protein 1 (Homo sapiens), … | ASAP1-stimulated ARF1 GTP hydrolysis, GDP FP detection | inhibition, % at 16.5 µM | 360,000 compounds, 0.19% hits | AID 624377, 2012; in the data active = inhibition above about 25%;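 also: 0% = vehicle with enzyme and substrate and 100% = no enzyme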
Target sequence (Q9ULH1 325-724 limits assumed): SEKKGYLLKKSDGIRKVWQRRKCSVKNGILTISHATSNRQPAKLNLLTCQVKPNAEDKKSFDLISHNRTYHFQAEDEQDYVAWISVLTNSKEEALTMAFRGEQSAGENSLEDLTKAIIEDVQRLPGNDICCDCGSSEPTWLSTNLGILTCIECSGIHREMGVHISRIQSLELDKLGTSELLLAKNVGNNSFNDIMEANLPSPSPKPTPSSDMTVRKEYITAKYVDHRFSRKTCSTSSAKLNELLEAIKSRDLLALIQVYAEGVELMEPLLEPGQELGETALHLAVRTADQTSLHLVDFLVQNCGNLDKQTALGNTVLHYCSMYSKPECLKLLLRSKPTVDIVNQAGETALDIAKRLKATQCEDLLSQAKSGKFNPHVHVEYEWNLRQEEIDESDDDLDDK
MBD2 inh – inhibitors of MBD2 binding to methylated DNA, primary screen, biochemical, TR-FRET, DNA-binding domain, human; Methyl-CpG-binding domain protein 2 (Homo sapiens), Q9UBB5; MBD2 binding to methylated oligonucleotide; inhibition, % at 4.4 µM; 370,000 compounds, 0.31% hits; in the data active = inhibition above about 13%
ARFGAP1 inhibitor – inhibitors of rat ARFGAP1 GAP activity, primary screen, biochemical, fluorescence polarization, GDP tracer. Arfgap1-stimulated ARF1 GTP hydrolysis, GDP FP detection. ADP-ribosylation factor GTPase-activating protein 1 (Rattus norvegicus), Q62848. AID 651572, 2012. 360,000 compounds, 0.26% hits. inhibition, % at 16.5 µM;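 active = inhibition above a per-plate limit, mean inhibition of low control wells plus 3 SD, cut at about 25% in these data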;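 also: 0% = DMSO wells with enzyme and 100% = wells lacking Arfgap1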
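system = rat Arfgap1 catalytic domain, aa 1-136 | technique = FP, GDP Alexa 633 tracer displaced from anti-GDP antibody, 620/688 nm | compound = one concentration, 16.5 µM, DMSO 1.26% | medium = HEPES-based buffer, pH 7.5 | timing = compound-enzyme preincubation 20 min, reaction 120 min, detection 60 min, 25 °C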
TCR CD3 inh – inhibitors of human TCR-CD3 interaction, primary screen, biochemical, fluorescence, TAMRA-labeled TCR probe. 360,000 compounds, 0.37% hits. inhibition, % at 9.4 µM. AID 651800, 2012. T-cell receptor (TCR); in the data active = inhibition above about 19%;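 also: recombinant mutant TCR 2C K166C tagged with TAMRA read by polarization; 0% = receptor in buffer alone and 100% = receptor with positive control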
Numbers without * were called inactive; / = no result shown.

SMILES	LEDGF integ inh	UHRF1 binding	ASAP1 inh	MBD2 inh	ARFGAP1 inhibitor	TCR CD3 inh
Cc1c(NS(=O)(=O)c2ccc(F)cc2)c(=O)n(-c2ccccc2)n1C	1.9	24.7*	0.1	-2.0	5.4	-6.1
FC(F)(F)c1ccccc1NC(=S)NC1CCN(Cc2ccccc2)CC1	-2.2	36.6*	6.0	-0.8	2.4	-2.5
CCOC(=O)CCC(NC(=O)CC(=O)NC(CCC(=O)OCC)C(=O)OCC)C(=O)OCC (configuration not stated)	-1.4	35.8*	-3.9	-2.3	4.0	-1.3
CCC1CCc2sc(C(=O)N(C)CC(=O)Nc3cccc(OC)c3)cc2C1 (configuration not stated)	3.0	66.2*	-9.1	-5.2	6.6	1.3
CC(=O)N1CCc2cc(S(=O)(=O)NCCC(=O)Nc3cccc(C)c3)ccc21	-1.1	21.9*	-9.5	6.1	6.5	4.2
C[C@@H]1CN([C@H](C)CO)C(=O)c2cc(-c3ccccc3)cnc2O[C@@H]1CN(C)C(=O)C1CCOCC1	0.6	2.6	6.0	-2.6	-0.7	5.5
CCC(Sc1nc2cc(OC)c(OC)cc2c(=O)n1Cc1ccc(OC)cc1)C(=O)NCCOC (configuration not stated)	4.2	23.3*	1.0	-2.3	5.8	5.9
O=C(C[C@H]1CC[C@@H](NC(=O)C2CC2)[C@@H](CO)O1)NCc1ccccc1Cl	6.5	2.6	8.6	0.3	9.8	-0.8
CCOc1cc(C(=O)NC)cc(Br)c1OCc1ccccc1	5.9	48.4*	0.2	-6.7	-1.4	2.2
CCn1nc(C)c(NC(=O)c2ccc(Cl)cc2)c1C	4.9	27.3*	9.8	12.6	-6.1	-7.3
O=[N+]([O-])c1cccc(COc2ccc(CN3CCCCC3)cc2)c1	-4.9	20.9*	10.7	7.0	-4.9	-5.6
Cn1c(/C=C/c2ccc(Cl)cc2)c([N+](=O)[O-])c(=O)n(C)c1=O	7.3	20.8*	-7.3	9.9	-1.9	3.3
CCc1nc2ccc(C(=O)NCc3ccc4c(c3)OCO4)cn2c1N(C)Cc1ccc(OC)cc1	7.7	5.8	-0.4	-5.0	4.5	-6.2
O=C(NCC1CCCO1)c1sc2cc(Cl)ccc2c1Cl (configuration not stated)	-2.4	-2.4	2.7	1.9	-9.2	3.4
CCOc1ccccc1C1NC(=O)NC(C)=C1C(=O)OC1CCCCC1 (configuration not stated)	-4.2	80.9*	-0.8	0.6	-5.2	2.5
COc1ccc(C2SCC(C(=O)O)N2C(C)=O)cc1OC (configuration not stated)	0.7	0.7	-1.9	-1.2	26.8*	5.0
COC(=O)c1ccc2nc(-c3ccc(C#N)cc3)c(Cc3ccsc3)n2c1	0.3	21.8*	-6.8	5.0	-8.3	-4.6
CCN1CCN(Cc2ccc(NC(=O)c3cc(NC(=O)c4ccno4)cc(OC)c3)cc2C(F)(F)F)CC1	-0.1	1.1	9.0	2.2	0.7	4.7
Cc1ccc(COC(=O)c2cccc(S(=O)(=O)N3CCCCCC3)c2)cc1	2.7	25.5*	7.9	8.2	5.9	-10.3
C=CCn1c(SCC#N)nc2sc(CC)cc2c1=O	2.6	27.6*	-7.7	-1.6	-11.7	3.4
Fc1ccc(Nc2nc(-c3ccncc3)cs2)cc1	11.7	28.1*	15.3	4.8	7.4	-6.0
Cc1sc2ncn(CC(=O)NCc3ccco3)c(=O)c2c1-c1ccc(F)cc1	11.9	5.8	7.1	5.1	-0.2	5.5
O=C(Nc1ccc(C(=O)N2CCCC2)cc1)C1CCC1	9.4	22.8*	-3.4	5.1	6.6	7.2
